# According to ChEMBL document CHEMBL1141682, “Discovery of novel potent and selective dipeptide hepatitis C virus NS3/4A serine protease inhibitors” (Bioorg Med Chem Lett, 2008):
# Assays:
# [1] = Inhibition of full length HCV NS3/4A protease; parameters: species or system Hepacivirus hominis
# In short: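 Full-length recombinant genotype 1 NS3 protease was run with a truncated NS4A cofactor in a biochemical assay. Inhibition constants (Ki) are reported.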
# Hepatitis C virus = experiment: Inhibition of HCV replication in human HuH7-Rep cells containing subgenomic bicistronic clone; type: functional, organism-based, Hepacivirus hominis; settings: Huh-7
# In short: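 Huh7 cells carried the subgenomic bicistronic replicon clone ET with a luciferase reporter. EC50 is the concentration that cut luciferase signal by 50% relative to untreated control.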
# [2] = Metabolic stability in human liver microsomess after 15 mins at 5 uM; type: ADME, Microsome; settings: liver microsomes
# In short: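 Compound at 5 µM was incubated with human liver microsomes for 15 min at 37 °C. Stability is expressed as percent of compound metabolized.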
# [3] = Permeability from apical to basolateral side of human Caco-2 cells; type: ADME, cell-based
# MT4 = experiment: Cytotoxicity against human MT4 cells by LTR-luciferase assay; type: functional
# In short: (§1)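 Cytotoxicity was tested in MT4-LTR-Luc and Huh7-CMV-Luc reporter cell lines. Results are given as CC50.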
# Huh-7 = experiment: Cytotoxicity against human HuH7 cells by CMV-luciferase assay; type: functional; in short: as §1
# [4] = Plasma concentration in Sprague-Dawley rat at 2 mg/kg, iv after 0.12 hrs; type: ADME, organism-based; parameters: dose 2 mg/kg, route intravenous
# In short: (§2)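 Male SD rats (n = 2 per route) got a single dose: 2 mg/kg IV in 20% hydroxypropyl-β-cyclodextrin, or 10 mg/kg oral in 50% PEG400 with 2.5% vitamin E-TPGS. Plasma was sampled out to 8 h. Heart and liver levels were taken at 8 h. Oral half-life was fitted over 2–8 h. Bioavailability compares oral against IV exposure.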
# [5] = Plasma concentration in Sprague-Dawley rat at 2 mg/kg, iv after 0.33 hrs; type: ADME, organism-based; parameters: dose 2 mg/kg, route intravenous; in short: as §2
# [6] = Plasma concentration in Sprague-Dawley rat at 2 mg/kg, iv after 1 hr; type: ADME, organism-based; parameters: dose 2 mg/kg, route intravenous; in short: as §2
# [7] = Plasma concentration in Sprague-Dawley rat at 2 mg/kg, iv after 2 hrs; type: ADME, organism-based; parameters: dose 2 mg/kg, route intravenous; in short: as §2
# [8] = Plasma concentration in Sprague-Dawley rat at 2 mg/kg, iv after 4 hrs; type: ADME, organism-based; parameters: dose 2 mg/kg, route intravenous; in short: as §2
# [9] = Plasma concentration in Sprague-Dawley rat at 2 mg/kg, iv after 8 hrs; type: ADME, organism-based; parameters: dose 2 mg/kg, route intravenous; in short: as §2
# [10] = Plasma concentration in Sprague-Dawley rat at 10 mg/kg, po after 0.5 hrs; type: ADME, organism-based; parameters: dose 10 mg/kg, route oral; in short: as §2
# [11] = Plasma concentration in Sprague-Dawley rat at 10 mg/kg, po after 1 hr; type: ADME, organism-based; parameters: dose 10 mg/kg, route oral; in short: as §2
# [12] = Plasma concentration in Sprague-Dawley rat at 10 mg/kg, po after 2 hrs; type: ADME, organism-based; parameters: dose 10 mg/kg, route oral; in short: as §2
# [13] = Plasma concentration in Sprague-Dawley rat at 10 mg/kg, po after 4 hrs; type: ADME, organism-based; parameters: dose 10 mg/kg, route oral; in short: as §2
# [14] = Plasma concentration in Sprague-Dawley rat at 10 mg/kg, po after 8 hrs; type: ADME, organism-based; parameters: dose 10 mg/kg, route oral; in short: as §2
# [15] = Cmax in Sprague-Dawley rat at 10 mg/kg, po; type: ADME, organism-based; parameters: dose 10 mg/kg, route oral; settings: in vivo; in short: as §2
# [16] = Tmax in Sprague-Dawley rat at 10 mg/kg, po; type: ADME, organism-based; parameters: dose 10 mg/kg, route oral; settings: in vivo; in short: as §2
# [17] = Half life (2 to 8 hrs) in Sprague-Dawley rat at 2 mg/kg, iv; type: ADME, organism-based; parameters: dose 2 mg/kg, route intravenous; settings: in vivo
# [18] = Half life (2 to 8 hrs) in Sprague-Dawley rat at 10 mg/kg, po; type: ADME, organism-based; parameters: dose 10 mg/kg, route oral; settings: in vivo; in short: as §2
# [19] = AUC (0 to 8 hrs) in Sprague-Dawley rat at 2 mg/kg, iv; type: ADME, organism-based; parameters: time < 8 hr, dose 2 mg/kg, route intravenous; settings: plasma; in short: as §2
# Rattus norvegicus [20] = experiment: AUC (0 to infinity) in Sprague-Dawley rat at 2 mg/kg, iv; type: ADME, organism-based, Plasma; parameters: time infinity, dose 2 mg/kg, route intravenous; settings: in vivo; in short: as §2
# [21] = AUC (0 to infinity) in Sprague-Dawley rat at 10 mg/kg, po; type: ADME, organism-based; parameters: time infinity, dose 10 mg/kg, route oral; settings: plasma; in short: as §2
# [22] = Volume of distribution in steady state in Sprague-Dawley rat at 2 mg/kg, iv; type: ADME, organism-based; parameters: dose 2 mg/kg, route intravenous; settings: in vivo, read-out: Vdss; in short: as §2
# Rattus norvegicus [23] = experiment: Clearance in Sprague-Dawley rat at 2 mg/kg, iv; type: ADME, organism-based; parameters: dose 2 mg/kg, route intravenous; settings: in vivo; in short: as §2
# [24] = Oral bioavailability in Sprague-Dawley rat at 10 mg/kg, po; type: ADME, organism-based; settings: in vivo; in short: as §2
# [25] = Drug level in Sprague-Dawley rat heart at 2 mg/kg, iv after 8 hrs; type: ADME, organism-based; parameters: dose 2 mg/kg, route intravenous; settings: read-out: Drug uptake; in short: as §2
# [26] = Drug level in Sprague-Dawley rat heart at 10 mg/kg, po after 8 hrs; type: ADME, organism-based; parameters: dose 10 mg/kg, route oral; in short: as §2
# [27] = Drug level in Sprague-Dawley rat liver at 2 mg/kg, iv after 8 hrs; type: ADME, organism-based; parameters: dose 2 mg/kg, route intravenous; settings: read-out: Drug uptake; in short: as §2
# [28] = Drug level in Sprague-Dawley rat liver at 10 mg/kg, po after 8 hrs; type: ADME, organism-based; parameters: dose 10 mg/kg, route oral; settings: read-out: Drug uptake; in short: as §2
# [29] = AUC (0 to 8 hrs) in Sprague-Dawley rat at 10 mg/kg, po; type: ADME, organism-based; parameters: time < 8 hr, dose 10 mg/kg, route oral; settings: plasma; in short: as §2
smiles,measurement,setting,value
COc1ccc2c(O[C@@H]3C[C@H]4C(=O)N[C@]5(C(=O)NS(=O)(=O)C6(C)CC6)C[C@H]5/C=C\CCCCCC(=O)N4C3)cc(-c3nc(C(C)C)cs3)nc2c1Cl,Ki,[1],0.2 nM
same,EC50,Hepatitis C virus,3.76 nM
same,"metabolized at 0.25 h, 5 µM",[2],42.6%
same,Papp A→B,[3],11.1 ×10⁻⁶ cm/s
same,CC50,MT4,> 20000 nM
same,CC50,Huh-7,> 20000 nM
same,concentration at 0.12 h,[4],1500 ng/mL
same,concentration at 0.33 h,[5],708 ng/mL
same,concentration at 1 h,[6],449 ng/mL
same,concentration at 2 h,[7],290 ng/mL
same,concentration at 4 h,[8],139 ng/mL
same,concentration at 8 h,[9],53 ng/mL
same,concentration at 0.5 h,[10],698 ng/mL
same,concentration at 1 h,[11],693 ng/mL
same,concentration at 2 h,[12],632 ng/mL
same,concentration at 4 h,[13],363 ng/mL
same,concentration at 8 h,[14],133 ng/mL
same,Cmax,[15],715 ng/mL
same,Tmax,[16],0.75 h
same,half-life,[17],2.49 h
same,half-life,[18],2.73 h
same,AUC(0-t) at 8 h,[19],1960 ng·h/mL
same,AUC,Rattus norvegicus [20],2154 ng·h/mL
same,AUC(0-inf),[21],3610 ng·h/mL
same,Vd,[22],2.75 L/kg
same,CL,Rattus norvegicus [23],65.7 mL/min/kg
same,bioavailability,[24],31%
same,concentration at 8 h,[25],15.1 ng/g
same,concentration at 8 h,[26],35.8 ng/g
same,concentration at 8 h,[27],3660 ng/g
same,concentration at 8 h,[28],7660 ng/g
same,AUC(0-t) at 8 h,[29],3070 ng·h/mL
COc1ccc2c(O[C@@H]3C[C@H]4C(=O)N[C@]5(C(=O)NS(=O)(=O)C6CC6)C[C@H]5/C=C\CCCCCC(=O)N4C3)cc(-c3nc(C(C)C)cs3)nc2c1Cl,Ki,[1],0.4 nM
same,EC50,Hepatitis C virus,11.7 nM
COc1ccc2c(O[C@@H]3C[C@H]4C(=O)N[C@]5(C(=O)NS(=O)(=O)C6CC6)C[C@H]5/C=C\CCCCCCC(=O)N4C3)cc(-c3nccs3)nc2c1Br,Ki,[1],0.1 nM
same,EC50,Hepatitis C virus,1.9 nM
same,"metabolized at 0.25 h, 5 µM",[2],100%
COc1ccc2c(O[C@@H]3C[C@H]4C(=O)N[C@]5(C(=O)O)C[C@H]5/C=C\CCCCCCC(=O)N4C3)cc(-c3nc(C(C)C)cs3)nc2c1,Ki,[1],18 nM
same,EC50,Hepatitis C virus,5040 nM
COc1ccc2c(O[C@@H]3C[C@H]4C(=O)N[C@]5(C(=O)NS(=O)(=O)C6CC6)C[C@H]5/C=C\CCCCCCC(=O)N4C3)cc(-c3nc(C(C)C)cs3)nc2c1,Ki,[1],0.65 nM
same,EC50,Hepatitis C virus,18 nM
same,"metabolized at 0.25 h, 5 µM",[2],98%
COc1ccc2c(O[C@@H]3C[C@H]4C(=O)N[C@]5(C(=O)NS(=O)(=O)C6CC6)C[C@H]5/C=C\CCCCCC(=O)N4C3)cc(-c3nc(C(C)C)cs3)nc2c1,Ki,[1],0.4 nM
same,EC50,Hepatitis C virus,23.9 nM
same,"metabolized at 0.25 h, 5 µM",[2],82.4%
COc1ccc2c(O[C@@H]3C[C@H]4C(=O)N[C@]5(C(=O)NS(=O)(=O)C6CC6)C[C@H]5/C=C\CCCCCCC(=O)N4C3)cc(-c3nccs3)nc2c1C,Ki,[1],0.5 nM
same,EC50,Hepatitis C virus,4.37 nM
same,"metabolized at 0.25 h, 5 µM",[2],98.4%
COc1ccc2c(O[C@@H]3C[C@H]4C(=O)N[C@]5(C(=O)O)C[C@H]5/C=C\CCCCC[C@H](NC(=O)OC5CCCC5)C(=O)N4C3)cc(-c3csc(NC(C)C)n3)nc2c1 [CILUPREVIR],Ki,[1],0.3 nM
same,EC50,Hepatitis C virus,1.63 nM
same,"metabolized at 0.25 h, 5 µM",[2],28.5%
COc1ccc2c(O[C@@H]3C[C@H]4C(=O)N[C@]5(C(=O)NS(=O)(=O)C6CC6)C[C@H]5/C=C\CCCCCCC(=O)N4C3)cc(-c3nccs3)nc2c1,Ki,[1],1 nM
same,EC50,Hepatitis C virus,16.8 nM
same,"metabolized at 0.25 h, 5 µM",[2],100%
COc1ccc2c(O[C@@H]3C[C@H]4C(=O)N[C@]5(C(=O)NS(=O)(=O)C6CC6)C[C@H]5/C=C\CCCCCCC(=O)N4C3)cc(-c3cscn3)nc2c1,Ki,[1],0.5 nM
same,EC50,Hepatitis C virus,3.97 nM
COc1ccc2c(O[C@@H]3C[C@H]4C(=O)N[C@]5(C(=O)NS(=O)(=O)C6CC6)C[C@H]5/C=C\CCCCCC(=O)N4C3)cc(-c3nc(C(C)C)cs3)nc2c1C,Ki,[1],0.2 nM
same,EC50,Hepatitis C virus,3.55 nM
same,"metabolized at 0.25 h, 5 µM",[2],50.2%
COc1ccc2c(O[C@@H]3C[C@H]4C(=O)N[C@]5(C(=O)NS(=O)(=O)C6(C)CC6)C[C@H]5/C=C\CCCCCC(=O)N4C3)cc(-c3nc(C(C)C)cs3)nc2c1C,Ki,[1],0.4 nM
same,EC50,Hepatitis C virus,14.1 nM
same,"metabolized at 0.25 h, 5 µM",[2],28.8%
COc1ccc2c(O[C@@H]3C[C@H]4C(=O)N[C@]5(C(=O)NS(=O)(=O)C6CC6)C[C@H]5/C=C\CCCCCCC(=O)N4C3)cc(-c3nc(C(C)C)cs3)nc2c1C,Ki,[1],2.8 nM
same,EC50,Hepatitis C virus,5.84 nM
COc1ccc2c(O[C@@H]3C[C@H]4C(=O)N[C@]5(C(=O)NS(=O)(=O)C6CC6)C[C@H]5/C=C\CCCCCCC(=O)N4C3)cc(-c3csc(NC(C)C)n3)nc2c1,Ki,[1],0.9 nM
same,EC50,Hepatitis C virus,20.4 nM
same,"metabolized at 0.25 h, 5 µM",[2],91.5%
COc1ccc2c(O[C@@H]3C[C@H]4C(=O)N[C@]5(C(=O)O)C[C@H]5/C=C\CCCCCCC(=O)N4C3)cc(-c3csc(NC(C)C)n3)nc2c1,Ki,[1],46 nM
same,EC50,Hepatitis C virus,1980 nM
